Measured values as given in PubChem BioAssay.
The source made the active and inactive calls.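 How the source made its calls, unless noted: active means inhibition above 20% together with a positive visual image hit; inconclusive means visual image hit but inhibition not above 20%; inactive means no visual image hit.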

How the values were obtained:
[1] = inhibitors of TNFa-induced NFkB p65 translocation, primary screen, imaging, HUVEC, MLSMR starter and 10KST1 sets (AID 438); details: HUVEC TNFa-induced p65 nuclear translocation; cell count: measured here: nuclei count (cytotoxicity indicator), at 2.08 µM; inhibition: at 2 µM, stronger effect = higher value, 0% TNFa-plus-vehicle, 100% no-TNFa wells;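 further: compound added about 3h40 before a 20 min TNFalpha stimulation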;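 on inhibition: signal is the nuclear over cytoplasmic p65 intensity ratio per well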
[2] = inhibitors of E-selectin induction by TNFa, primary screen, imaging, HUVEC, immunofluorescence, MLSMR starter and 10KST1 sets (AID 487;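 active means visually confirmed hit in the image check and inhibition above 20%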;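 on inhibition: signal is fraction of cell area covered by stained E-selectin grains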;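 on nuclei count: 100% = median nuclei count of all wells on the same plate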); details: HUVEC TNFalpha-induced E-selectin immunofluorescence imaging, at 2 µM; inhibition: stronger effect = higher value; nuclei count: measured here: cell number, toxicity
[3] = DUSP6 inhibitors restoring Erk phosphorylation by chemical complementation, primary imaging in DUSP6-transfected HeLa (AID 609;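 active means compounds giving at least 50% inhibition in the cell-based MKP-3 phosphatase rescue imaging test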;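 on inhibition: phospho-Erk level distribution per well compared with pooled transfected vehicle control wells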); details: HeLa MKP-3 transfected, phospho-Erk imaging KS statistic, at 10 µM, cells stimulated with TPA for 15 min
[4] = target: Dual specificity protein phosphatase 6 (Homo sapiens) (UniProt Q16828); experiment: as above; details: HeLa MKP-3 transfected, phospho-Erk imaging KS statistic; at 10 µM; stronger effect = higher value; cells stimulated with TPA for 15 min
[5] = target: Voltage-gated potassium channel subunit beta-2 (Rattus norvegicus) (UniProt P62483); experiment: KvBeta enzyme negative modulators, primary screen, biochemical, NADPH fluorescence (AID 622;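 active means fluorescence slope higher than the sample average by over 3 SD, cut at about -0.22 in these data, passing the limit was not always enough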;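 further: slope of raw intensity against log time taken from 70 to 1610 s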); details: recombinant KvBeta, 4-cyanobenzaldehyde reduction, at 10 µM, stronger effect = higher value
[6] = target: Voltage-gated potassium channel subunit beta-2 (Rattus norvegicus) (UniProt P62483); experiment: KvBeta positive modulators, primary screen, biochemical, NADPH fluorescence (AID 623;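 active means NADPH fluorescence slope more negative than the mean of all samples by about 3 SD, 99.7% confidence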;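 further: fluorescence intensity change per second fitted from 20 to 320 s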); details: Recombinant KvBeta, NADPH fluorescence decrease slope, 10 min; at 10 µM; stronger effect = lower value
[7] = target: Alpha-2C adrenergic receptor (Homo sapiens) (UniProt P18825); experiment: modulators of alpha2C/GIRK thallium flux, primary screen, cell-based, HEK293 alpha2C/GIRK1/2 (AID 624;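 active means fluorescence slope after compound addition differing from the mean of all screened samples at 99.7% confidence, in either direction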;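 further: slope of fluorescence ratio to pre-addition baseline per second over 15 to 24 s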); details: thallium flux BTC fluorescence, at 10 µM, actives lie on both sides
[8] = inhibitors of Chlamydomonas gravitaxis, primary screen, whole organism, Chlamydomonas reinhardtii, WT vs cilia-less mutant, absorbance, 96-well (AID 463189;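 active means inhibition at or above 50% relative to wild type and mutant plate controls; inactive means inhibition below 50%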;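 further: 0% = wild type cc124 cells in DMSO and 100% = ciliumless bld1 mutant cells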); details: OD600 absorbance, 2 days, at 10 µM, stronger effect = higher value
[9] = inhibitors of larval lipid processing in zebrafish, primary screen, whole organism, PED6 fluorescence, gall bladder and intestine (AID 686;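 active means a full or partial loss of lipid-probe fluorescence in the fish gall bladder, intestine or both, judged by eye; inactive means no fluorescence loss, or compound toxic to the fish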;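 further: larvae 5 to 7 days old with five fish per well; signal comes from phospholipase A2 cleavage of quenched PED6 carried via bile; overnight exposure to compound and PED6 before scoring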); details: Zebrafish larvae PED6 lipid processing, fluorescence scoring; screened at 20 µM (by protocol)
In short: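 System: live zebrafish larvae aged 5-7 days, whole organism; measure: graded gall bladder and intestinal fluorescence inhibition per well; incubation: overnight exposure; reagent: ingested quenched lipid PED6 at 100 nM; signal: By-eye fluorescence microscopy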

[10] = measured here: cell density z-score
[11] = measured here: nuclear c-Myc green intensity z-score
[12] = measured here: nuclear pErk red intensity z-score, stronger effect = higher value

Chain of Dual specificity protein phosphatase 6 (Homo sapiens) (Q16828 whole entry, looked up): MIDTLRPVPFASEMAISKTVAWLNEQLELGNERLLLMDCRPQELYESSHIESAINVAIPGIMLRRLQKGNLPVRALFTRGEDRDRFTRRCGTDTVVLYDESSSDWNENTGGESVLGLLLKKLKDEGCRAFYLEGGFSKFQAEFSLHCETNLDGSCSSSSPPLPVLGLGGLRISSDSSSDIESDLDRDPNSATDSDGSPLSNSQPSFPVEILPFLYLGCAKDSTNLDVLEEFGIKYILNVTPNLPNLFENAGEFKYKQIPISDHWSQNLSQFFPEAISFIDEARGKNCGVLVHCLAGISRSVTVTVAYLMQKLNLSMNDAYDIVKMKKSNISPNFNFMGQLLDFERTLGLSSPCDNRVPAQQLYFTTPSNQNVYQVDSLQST
Chain of Voltage-gated potassium channel subunit beta-2 (Rattus norvegicus) (P62483 whole entry, looked up): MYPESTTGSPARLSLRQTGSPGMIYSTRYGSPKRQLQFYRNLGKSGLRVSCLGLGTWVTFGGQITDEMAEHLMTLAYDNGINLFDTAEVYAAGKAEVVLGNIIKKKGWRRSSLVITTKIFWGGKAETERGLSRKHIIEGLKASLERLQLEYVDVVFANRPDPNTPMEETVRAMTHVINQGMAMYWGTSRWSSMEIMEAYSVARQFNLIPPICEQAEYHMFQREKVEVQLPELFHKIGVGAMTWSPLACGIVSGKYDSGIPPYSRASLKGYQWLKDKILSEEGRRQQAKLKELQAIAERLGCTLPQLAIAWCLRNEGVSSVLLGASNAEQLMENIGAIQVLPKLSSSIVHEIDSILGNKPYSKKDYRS
Chain of Alpha-2C adrenergic receptor (Homo sapiens) (P18825 whole entry, looked up): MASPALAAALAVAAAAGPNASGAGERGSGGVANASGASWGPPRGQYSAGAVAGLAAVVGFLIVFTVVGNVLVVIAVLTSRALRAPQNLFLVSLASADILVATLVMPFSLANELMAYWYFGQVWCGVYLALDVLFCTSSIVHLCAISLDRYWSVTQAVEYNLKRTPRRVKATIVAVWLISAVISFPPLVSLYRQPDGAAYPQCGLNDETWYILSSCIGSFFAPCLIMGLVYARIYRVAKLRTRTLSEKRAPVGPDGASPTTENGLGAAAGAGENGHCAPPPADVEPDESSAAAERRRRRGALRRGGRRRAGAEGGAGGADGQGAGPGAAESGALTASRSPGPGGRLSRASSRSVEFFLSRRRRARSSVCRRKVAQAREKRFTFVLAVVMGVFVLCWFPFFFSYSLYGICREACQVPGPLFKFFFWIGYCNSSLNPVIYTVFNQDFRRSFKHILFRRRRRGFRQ

Row | Structure (SMILES) | cell count [1] | inhibition [1] | inhibition [2] | nuclei count [2] [%] | z-score [3, 10] | z-score [3, 11] | z-score [3, 12] | inhibition [4] | fluorescence slope [5] | NADPH fluorescence slope [6] | slope [7] | inhibition [8] | outcome [9]
1 | COc1ccc(C2C=C(c3ccc(Cl)cc3)Nc3nc(NC(C)=O)nn32)cc1 (configuration not stated) | 325 | 1.9% (inactive) | -27.6% (inactive) | 159 | -0.557 | 0.239 | 0.747 | -8.76% (inactive) | -0.144 (inactive) | 4.9e-05 (inactive) | 0.00461 (inactive) | 7.51% (inactive) | –
2 | CCOc1ccc(/C(O)=C2/C(=O)C(=O)N(c3nc(C)c(C)s3)C2c2ccco2)cc1 (configuration not stated) | 326 | 13.9% (inactive) | -54.1% (inactive) | 106 | -0.851 | 0.684 | 1.89 | -10.5% (inactive) | -0.39 (inactive) | -5.6e-05 (inactive) | 0.00508 (inactive) | -2.1% (inactive) | –
3 | O=C(O)CCCCCN1C(=O)CCC1=O | 376 | -5.6% (inactive) | -216% (inactive) | 154 | -0.0667 | -0.815 | 0.641 | 5.26% (inactive) | -0.456 (inactive) | -0.000125 (inactive) | 0.0074 (inactive) | 7.42% (inactive) | –
4 | CCN(CC)CCCN1C(=O)C(=O)/C(=C(/O)c2ccc(Cl)cc2)C1c1ccccn1 (configuration not stated) | 355 | 3.2% (inactive) | -70.8% (inactive) | 81.9 | -2.05 | -1.03 | 0.528 | -15.8% (inactive) | -0.442 (inactive) | -0.000153 (inactive) | 0.00491 (inactive) | 24.6% (inactive) | –
5 | CC(=O)Nc1n[nH]c(S(=O)(=O)Cc2ccc(Cl)cc2Cl)n1 | 384 | 7.4% (inactive) | 5.6% (inactive) | 144 | -0.283 | -0.511 | -0.141 | -7.01% (inactive) | -0.401 (inactive) | -0.000133 (inactive) | 0.00491 (inactive) | 16.4% (inactive) | –
6 | N#C/C(=C\N1CCN(Cc2ccc3c(c2)OCO3)CC1)c1nc2ccccc2s1 | 359 | -3.7% (inactive) | -122% (inactive) | 170 | -0.883 | 0.284 | 0.578 | -14% (inactive) | -0.428 (inactive) | -0.000152 (inactive) | 0.00144 (inactive) | 100% (active) | –
7 | COc1cccc(/C(O)=C2/C(=O)C(=O)N(CCN(C)C)C2c2ccc(Br)cc2)c1 (configuration not stated) | 321 | 18.1% (inactive) | 14.2% (inactive) | 102 | 0.101 | 1.46 | -0.618 | -12.3% (inactive) | -0.456 (inactive) | 7.9e-06 (inactive) | 0.00697 (inactive) | 28.7% (inactive) | –
8 | Cc1ccc2cc(CN(C(=O)c3ccco3)c3ccccc3)c(=O)[nH]c2c1 | 312 | -4.2% (inactive) | -134% (inactive) | 163 | 1.52 | -0.685 | -0.563 | 19.3% (inactive) | -0.412 (inactive) | -4.7e-05 (inactive) | 0.0072 (inactive) | 33.7% (inactive) | –
9 | CC1(C)C/C(=C(/C#N)C(N)=O)CCO1 | 575 | -11.9% (inactive) | -42.1% (inactive) | 110 | 0.299 | 1.82 | -0.278 | -8.95% (inactive) | -0.392 (inactive) | 4.5e-06 (inactive) | 0.00848 (inactive) | -18.4% (inactive) | inactive
10 | O=C1c2ccccc2S(=O)(=O)N1CC(O)COc1ccc(Cl)cc1 (configuration not stated) | 354 | -14.1% (inactive) | -291% (inactive) | 97 | 0.633 | 0.437 | -1.99 | 1.75% (inactive) | -0.439 (inactive) | -8.9e-06 (inactive) | 0.00476 (inactive) | 1.18% (inactive) | inactive
